Experimental data taken from ChEMBL document CHEMBL1139873, “Bispyridinium dienes: histone deacetylase inhibitors with selective activities” (J Med Chem, 2007).
Activity calls are given as the source filed them. The calls are words filed in the database; no cut-off is given here.

Assays:
U-937 [1] = assay: Increase in histone H3 acetylation in U937 cells at 5 uM after 24 hrs by Western blot analysis; assay type: cell-based; conditions: Homo sapiens
U-937 [2] = assay: Effect on alpha tubulin acetylation in U937 cells at 1 uM after 24 hrs by Western blot analysis; assay type: functional, cell-based; conditions: Homo sapiens
U-937 [3] = assay: Effect on alpha tubulin acetylation in U937 cells at 5 uM after 24 hrs by Western blot analysis; assay type: functional, cell-based; conditions: Homo sapiens
U-937 [4] = assay: Effect on granulocyte differentiation in U937 cells assessed as CD11c expression after 30 hrs; assay type: functional, Homo sapiens
Summary of the method: (§1)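 U937 cells were stained with phycoerythrine-conjugated anti-CD11c for 30 min at 4 °C in the dark, with PE-mouse IgG1 as the staining control. Cells were washed in PBS, taken up in PBS with 0.25 µg/mL propidium iodide and analysed by FACS. PI-positive cells were excluded.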

U-937 [5] = assay: Induction of apoptosis in U937 cells after 30 hrs by FACS analysis; assay type: functional, cell-based; conditions: Homo sapiens
Summary of the method: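 U937 cells in supplemented RPMI were exposed 30 h to compounds dissolved in DMSO (1 or 5 µM). Apoptosis was scored by flow cytometry as the percentage of active caspase 3-positive cells, as the mean of independent duplicates.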

Histone deacetylase 4 = Histone deacetylase 4 (Homo sapiens, UniProt P56524); assay: Inhibition of HDAC4
Chain of Histone deacetylase 4 (P56524 whole entry, the tested form may be a part): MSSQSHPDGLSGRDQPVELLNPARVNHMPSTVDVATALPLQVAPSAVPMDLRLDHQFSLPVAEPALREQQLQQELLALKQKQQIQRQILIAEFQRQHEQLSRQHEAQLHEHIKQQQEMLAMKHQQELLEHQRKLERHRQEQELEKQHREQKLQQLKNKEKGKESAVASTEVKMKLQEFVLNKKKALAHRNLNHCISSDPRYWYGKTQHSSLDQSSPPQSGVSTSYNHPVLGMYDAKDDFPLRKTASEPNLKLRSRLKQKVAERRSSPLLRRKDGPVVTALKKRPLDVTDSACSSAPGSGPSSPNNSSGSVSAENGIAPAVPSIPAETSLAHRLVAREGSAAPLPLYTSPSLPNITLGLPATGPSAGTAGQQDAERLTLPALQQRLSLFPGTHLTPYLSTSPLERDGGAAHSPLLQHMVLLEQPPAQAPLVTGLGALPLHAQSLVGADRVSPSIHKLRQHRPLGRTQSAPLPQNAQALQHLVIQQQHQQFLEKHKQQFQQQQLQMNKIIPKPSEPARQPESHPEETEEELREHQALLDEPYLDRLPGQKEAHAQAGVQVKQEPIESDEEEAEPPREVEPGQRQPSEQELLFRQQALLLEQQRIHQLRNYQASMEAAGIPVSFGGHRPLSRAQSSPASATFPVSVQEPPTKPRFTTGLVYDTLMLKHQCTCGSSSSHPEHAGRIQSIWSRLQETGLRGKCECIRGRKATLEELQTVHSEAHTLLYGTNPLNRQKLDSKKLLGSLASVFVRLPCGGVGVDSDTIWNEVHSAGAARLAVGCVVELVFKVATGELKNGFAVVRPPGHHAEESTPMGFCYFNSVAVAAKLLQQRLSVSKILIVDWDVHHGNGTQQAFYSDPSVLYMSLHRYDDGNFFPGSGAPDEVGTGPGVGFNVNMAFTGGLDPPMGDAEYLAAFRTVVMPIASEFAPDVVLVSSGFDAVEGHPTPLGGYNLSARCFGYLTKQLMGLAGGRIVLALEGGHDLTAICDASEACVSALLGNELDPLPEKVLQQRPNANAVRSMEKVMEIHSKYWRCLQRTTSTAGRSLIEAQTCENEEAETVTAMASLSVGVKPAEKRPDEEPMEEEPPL
Summary of the method: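 HDAC4 catalytic fragment (aa 627-1085, C-terminal GST tag, baculovirus-expressed) was used at 2 µg per assay with 1-2 h enzymatic incubation in the fluorimetric deacetylase assay. Four scalar concentrations were tested in quadruplicate, and the IC50 was calculated from fluorescence.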

Histone deacetylase 1 [6] = biological target: T1, Histone deacetylase 1 (Homo sapiens, UniProt Q13547); assay: Inhibition of HDAC1
T1 sequence (Q13547 whole entry): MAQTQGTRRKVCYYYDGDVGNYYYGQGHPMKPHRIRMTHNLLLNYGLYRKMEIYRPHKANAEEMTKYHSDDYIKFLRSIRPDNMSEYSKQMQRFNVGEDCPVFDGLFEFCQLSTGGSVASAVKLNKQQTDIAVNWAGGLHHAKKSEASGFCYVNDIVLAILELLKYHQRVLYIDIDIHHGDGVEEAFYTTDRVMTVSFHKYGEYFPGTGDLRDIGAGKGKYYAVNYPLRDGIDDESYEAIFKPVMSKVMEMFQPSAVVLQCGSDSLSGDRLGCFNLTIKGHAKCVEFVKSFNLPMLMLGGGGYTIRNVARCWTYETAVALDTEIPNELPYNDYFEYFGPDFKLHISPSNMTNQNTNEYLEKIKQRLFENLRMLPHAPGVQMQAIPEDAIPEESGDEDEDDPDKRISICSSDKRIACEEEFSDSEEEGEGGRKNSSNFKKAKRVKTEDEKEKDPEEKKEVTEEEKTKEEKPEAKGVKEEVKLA
Summary of the method: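 Purified recombinant HDAC1 was incubated with the acetyl-lysine Fluor de Lys substrate, with or without inhibitor. Developer then released a fluorophore, read by fluorimetry. Four scalar concentrations were tested in quadruplicate to derive the IC50.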

U-937 [7] = assay: Effect on granulocyte differentiation in U937 cells assessed as CD11c expression at 5 uM after 30 hrs; assay type: functional, cell-based; conditions: Homo sapiens; summary of the method: as §1
Histone deacetylase 1 [8] = biological target: T1, Histone deacetylase 1; assay: Inhibition of HDAC1 at 5 uM
U-937 [9] = assay: Effect on cell cycle analysis in U937 cells assessed as accumulation at G1 phase after 30 hrs; assay type: functional, cell-based; conditions: Homo sapiens
Summary of the method: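 U937 cells grown in RPMI with 10% FCS, antibiotics, 10 mM HEPES and 2 mM glutamine at 200 000 cells/mL, then treated 30 h with compounds in DMSO (1 or 5 µM). 2.5 × 10⁵ cells in hypotonic buffer (0.1% Triton X-100, 0.1% sodium citrate, 50 µg/mL propidium iodide, RNAse A), 30 min in the dark. DNA content by flow cytometry; run at least twice.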

| SMILES | Activity (U-937 [1]) | Activity (U-937 [2]) | Activity (U-937 [3]) | Activity (U-937 [4]) | Activity (U-937 [5]) | IC50 (Histone deacetylase 4) | IC50 (Histone deacetylase 1 [6]) | Activity (U-937 [7]) | Activity (Histone deacetylase 1 [8]) | Activity (U-937 [9]) |
| --- | --- | --- | --- | --- | --- | --- | --- | --- | --- | --- |
| O=C(CCCCCCC(=O)Nc1ccccc1)NO | Active | inactive | inactive |  |  |  |  |  |  |  |
| C=CCCCCCC[n+]1cccc(CCCCCCCCCCCCC[n+]2cccc(CCCC=C)c2)c1.[Cl-].[I-] | Active | inactive | inactive | 30% | Active |  |  |  |  |  |
| C=CCCCCCC[n+]1cccc(CCCCCCCCCCCC[n+]2cccc(CCCCC=C)c2)c1.[Cl-].[I-] | Active | inactive | inactive | 30% | Active | > 200000 nM | 530 nM | Active | Active |  |
| C=CCCCCCCc1ccc[n+](CCCCCCCCCCCCc2ccc[n+](CCCCCCC=C)c2)c1.[Cl-].[I-] | Active | inactive | inactive | 30% | Active |  |  |  |  |  |
| c1cc2c[n+](c1)CCCCCCCCCCCCCc1ccc[n+](c1)CCCCCCCCCCCC2 | Active | inactive | inactive |  |  |  |  |  |  |  |
| c1cc2c[n+](c1)CCCCCCCCCCCCc1ccc[n+](c1)CCCCCCCCCCCC2 |  | inactive | inactive |  |  |  |  |  |  |  |
| c1cc2c[n+](c1)CCCCCCCCCCCCCCc1ccc[n+](c1)CCCCCCCCCCCC2 |  | inactive | inactive |  |  |  |  |  |  |  |
| c1cc2c[n+](c1)CCCCCCCCCCCCCc1ccc[n+](c1)CCCCCCCCCCC2 | Active | inactive | inactive |  |  |  |  |  |  |  |
| C=CCCCCCCc1ccc[n+](CCCCCCCCCCCCCc2ccc[n+](CCCCCCC=C)c2)c1 | Active | inactive | inactive |  | Active |  |  |  |  |  |
| c1cc2c[n+](c1)CCCCCCCCCCCCCCc1ccc[n+](c1)CCCCCCCCCCCCC2 |  | inactive | inactive |  |  |  |  |  |  |  |
| C=CCCCCCC[n+]1cccc(CCCCCCCCCCCC[n+]2cccc(CCCC=C)c2)c1.[Cl-].[I-] | Active | inactive | inactive | 30% | Active | 540 nM | 1880 nM |  |  | Active |
| c1cc2c[n+](c1)CCCCCCCCCCCCc1ccc[n+](c1)CCCCCCCCCCC2 |  | inactive | inactive |  |  |  |  |  |  |  |
| Nc1ccccc1NC(=O)c1ccc(CNC(=O)OCc2cccnc2)cc1 | Active | inactive | inactive |  |  |  |  |  |  |  |
| C=CCCCCCC[n+]1cccc(CCCCCCCCCCCCC[n+]2cccc(CCCCC=C)c2)c1 | Active | inactive | inactive |  | Active |  |  |  |  |  |
